Compound activity deposited in PubChem by several laboratories.
Hits are enriched below; roughly 0.83% of the tested compounds scored in any of these assays.
OXTR potentiator = potentiates the human oxytocin receptor response; P30559; CHO-OTR cells, Fluo-8 calcium fluorescence, potentiator mode; 0% = oxytocin EC15, 100% = EC100; activation, % at 3 µM; 320,000 tested, 0.061% active;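 active = activation above that plate's cutoff, the mean activation of tested compounds plus 3 SD, cut at about 6.6% in these data, passing the limit was not always enough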;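 note: 100% uses oxytocin at 75 nM as the full agonist control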
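Material: human OTR in CHO cells. Compound: 3.0 µM, one dose. Timing: compound 6 min at room temperature before oxytocin, 100 s read. Evaluation: % activation of max/min ratio relative to oxytocin controls. Replication: single well per compound, singlicate. Signal: Fluo-8 calcium dye fluorescence.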
TRPN1 ag = activates the zebrafish TRPN1 channel; HEK293 zebrafish TRPN1-YFP, Fluo-8 calcium fluorescence; 100% = response to 87 µM carbachol; activation, % at 3 µM; 220,000 tested, 0.18% active; AID 1424;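 active = activation above its plate's cutoff, the mean activation of test wells on that plate plus 3 SD, cut at about 19% in these data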;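 note: 0% = DMSO alone and 100% = 87 µM carbachol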
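Material: zebrafish TRPN1-YFP in HEK293 cells. Doses: one dose of 3 µM, 0.3% DMSO. Incubation: dye 1 h 37 °C plus 30 min RT. Measured by: intracellular calcium fluorescence with Fluo-8.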
CRFR2-BP ag = CRF-BP/CRF-R2 complex agonism. HEK293 CRF-R2/CRF-BP, calcium dye fluorescence (FLIPR); percent of saturating CRF peptide response. activation, % at 13.2 µM. 350,000 tested, 0.46% active;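 active = activation of at least 50%, plus an integration ratio under a set limit after plate pattern correction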;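 note: plate controls were neutral control wells without compound for no effect and CRF at EC100 for full effect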
OXTR agonist = human OXTR agonism; 320,000 tested, 0.32% active; AID 2435; P30559; activation, % at 3 µM; CHO-OTR cells, Fluo-8 calcium fluorescence; normalized: DMSO 0%, oxytocin 100%;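 active = activation above the mean of all tested compounds plus 3 SD, cutoff set per screening run, cut at about 20% in these data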;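 note: peak over basal fluorescence ratio from a 100 s FLIPR kinetic read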
V1aR counter = V1a receptor agonism, counter-screen for OXTR agonists; 320,000 tested, 0.25% active; activation, % at 3 µM; P37288; AID 2797; CHO-V1R cells, Fluo-8 calcium fluorescence, agonist mode; 0% DMSO, 100% 3 nM vasopressin;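 active = activation above the mean activation of all tested compounds plus 3 SD, per screening run, cut at about 20% in these data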;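 note: signal is peak over basal fluorescence ratio across a 100 second FLIPR read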
TRPML3 agonist = human mucolipin-3 channel agonism; Q8TDD5; HEK293 TRPML3-YFP, Fluo-8 calcium fluorescence; 100% = the carbachol control signal; activation, % at 3 µM; 220,000 tested, 0.29% active;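 active = activation above its plate's cutoff, the mean activation of the plate's test wells plus 3 SD, cut at about 12% in these data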;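 note: 0% = DMSO only wells and 100% = carbachol wells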
Target sequence (Q8TDD5 whole entry, looked up): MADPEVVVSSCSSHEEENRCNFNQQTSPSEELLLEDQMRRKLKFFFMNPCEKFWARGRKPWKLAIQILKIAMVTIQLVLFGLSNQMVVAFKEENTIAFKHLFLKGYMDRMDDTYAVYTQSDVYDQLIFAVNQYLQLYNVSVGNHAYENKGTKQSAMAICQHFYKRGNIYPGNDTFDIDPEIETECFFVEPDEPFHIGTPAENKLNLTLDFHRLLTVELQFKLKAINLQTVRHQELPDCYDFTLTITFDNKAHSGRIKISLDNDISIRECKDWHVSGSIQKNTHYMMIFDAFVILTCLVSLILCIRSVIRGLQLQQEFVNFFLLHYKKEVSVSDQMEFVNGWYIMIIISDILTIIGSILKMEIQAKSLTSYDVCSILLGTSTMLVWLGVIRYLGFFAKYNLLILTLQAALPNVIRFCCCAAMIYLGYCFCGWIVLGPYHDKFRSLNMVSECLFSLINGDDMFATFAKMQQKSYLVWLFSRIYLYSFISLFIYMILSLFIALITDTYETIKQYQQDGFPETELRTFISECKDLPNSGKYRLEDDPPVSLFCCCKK
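Test system – HEK293 line with stable expression of human TRPML3-YFP channel · Control set – carbachol 87 µM final as high control (100%), DMSO as low control (0%) · Signal – Fluo-8 calcium dye fluorescence, ex 470-495, em 515-575 nm · Incubation – 1-h 37 °C dye load, 5-s basal, 120-s post-compound reads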
TRPN1 counter = counter-screen for TRPML3 agonists: agonists of zebrafish TRPN1 channel; activation, % at 3 µM; 310 tested, 10% active; shares compounds with TRPML3 agonist; AID 1525; HEK293 zebrafish TRPN1-YFP, Fluo-8 calcium fluorescence; scaled: carbachol wells 100%, DMSO wells 0%;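 active = mean activation over replicates above a set limit taken from the earlier TRPN1 channel primary screen, cut at about 19% in these data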;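 note: 100% = carbachol and 0% = 0.3% DMSO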
TRPML3 confirm = confirmation of human TRPML3 channel agonists; shares compounds with TRPML3 agonist; HEK293 TRPML3-YFP, Fluo-8 calcium fluorescence; 100% set by carbachol, 0% by DMSO; activation, % at 3 µM; 310 tested, 80% active;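 active = activation above a set limit derived from the earlier primary screen, cut at about 12% in these data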
The depositor's hits bear a star; x = no result given.

SMILES | OXTR potentiator | TRPN1 ag | CRFR2-BP ag | OXTR agonist | V1aR counter | TRPML3 agonist | TRPN1 counter | TRPML3 confirm
COc1ccc(C(=O)CSc2nnn(-c3cccc(NC(C)=O)c3)n2)cc1 | -9 | 7 | 69* | 0 | 3 | 12* | 12 | 21*
CCN(C1CCCCC1)S(=O)(=O)c1ccc(-n2cnnn2)c(C)c1 | -12 | x | 0 | 1 | 1 | x | x | x
O=C(CC(Sc1ccc(Br)cc1)C(=O)O)c1ccc(F)cc1 (configuration not stated) | -8 | x | 0 | 1 | 1 | x | x | x
Cc1cc(NC(=O)NC(=O)c2ccccc2NC(=O)C(C)N)ccc1Oc1ncc(Br)cn1 (configuration not stated) | x | x | 3 | x | x | x | x | x
O=C(C1Cc2ccccc2CN1S(=O)(=O)c1cccs1)N1CCCCC1 (configuration not stated) | -7 | -1 | -1 | -1 | 0 | 15* | 0 | 52*
O=C(NCC(F)(F)F)c1ccc(S(=O)(=O)Nc2ccccc2N2CCCC2)cc1 | 3 | x | 8 | 1 | 1 | x | x | x
CCOC(=O)/C(C#N)=C\c1ccc(O)c(OC)c1 | -4 | 1 | 0 | 1 | 2 | 1 | x | x
O=C(Cc1ccccc1)Nc1ccccc1N1CCOCC1 | -9 | -2 | 0 | -1 | -1 | 1 | x | x
CCN(CC)c1ccc(NC(=O)COc2ccc(N(C)S(=O)(=O)c3cccs3)cc2)cc1 | -20 | -1 | 2 | -1 | 0 | 14* | 1 | 28*
CCN(C1CCCCC1)S(=O)(=O)c1ccc(OC)c(C)c1 | -17 | -1 | -1 | -2 | -2 | 26* | -3 | 87*
CN(C1CCCCC1)S(=O)(=O)c1cccc(C(=O)OCC(=O)NC2CCCc3ccccc32)c1 (configuration not stated) | -10 | 4 | -1 | -1 | -1 | 70* | 4 | 61*
CC1CCN(S(=O)(=O)c2ccc(Br)s2)CC1 | -7 | -1 | -1 | -1 | -1 | 20* | -2 | 19*
CC12CCC(=O)C=C1CCC1C2C(=O)CC2(C)C1CC[C@]2(O)C(=O)CO (some centres not stated) | 1 | x | 4 | 0 | 0 | x | x | x
Cc1cnc(NC(=O)c2cccs2)s1 | -9 | x | -1 | 0 | 1 | x | x | x
Cc1c(C)c2ccc(O)c(CN3CCN(C)CC3)c2oc1=O | x | x | 0 | x | x | x | x | x
CC(=O)Nc1ccc(N(CC(=O)NC2CCCCC2)C(=O)Cn2nnc(-c3ccccc3)n2)cc1 | 1 | x | 1 | 1 | 0 | x | x | x
CC(=O)N1N=C(c2ccc(Cl)cc2)CC1c1ccc([N+](=O)[O-])cc1 (configuration not stated) | -16 | x | 3 | 0 | 2 | x | x | x
O=C(CN1C(=O)NC2(CCc3ccccc32)C1=O)NCc1ccc(Cl)cc1 (configuration not stated) | -6 | x | -1 | 1 | 1 | x | x | x
Cc1cc(C)c(S(=O)(=O)N2CCCCC2)cc1N(C)S(=O)(=O)c1ccc(Cl)cc1 | -10 | 0 | 9 | -1 | 0 | 68* | -1 | 69*
COc1ccccc1N1CCN(C(=O)C2CCCCN2S(=O)(=O)c2ccc(C)cc2)CC1 (configuration not stated) | -6 | 1 | -3 | -2 | 1 | 14* | 0 | 11
O=C(O/N=C1\CCCCC1c1ccc([N+](=O)[O-])cc1[N+](=O)[O-])c1c(F)cccc1F (configuration not stated) | -1 | -2 | 0 | -2 | 0 | 57* | -2 | 6
